Source: PMC5084670 (Cancer Science, 2016)

Experiments:
[1] = tested on: murine model of MB with deletion of PTCH1; settings: cited from earlier work
[2] = tested on: advanced solid tumors; experiment: Tumor response by RECIST version 1.0; type: in vivo, human
Summary of the method: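 Daily oral test compound was given in 28-day cycles to adults with advanced solid tumors who had measurable or evaluable disease. Investigators judged tumor response from CT or MRI scans according to RECIST version 1.0.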

[3] = tested on: primary human muscle cells; settings: cited from earlier work
[4] = tested on: GLI1; experiment: GLI1 expression in normal skin samples by RT-PCR; type: in vivo, human
Summary of the method: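 Adult Asian patients with advanced solid tumors took oral test compound once daily in 28-day cycles after a 7-day single-dose run-in. Normal skin was sampled before treatment, at the end of cycle 1, and within 14 days after the last dose. RNA was extracted and analysed by RT-PCR to estimate GLI1 expression as a marker of Hh pathway activation.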

[5] = cited from earlier work
[6] = patients from Europe and the USA, CLDE225X2101 study

SMILES: Cc1c(C(=O)Nc2ccc(N3C[C@@H](C)O[C@@H](C)C3)nc2)cccc1-c1ccc(OC(F)(F)F)cc1 [Sonidegib]
- Antitumor activity [1]: antitumor activity
- Stable disease (SD), number of patients ([2]; group 1, 400 mg): 4 patients
- Stable disease (SD), number of patients ([2]; group 1, 600 mg): 1 patients
- Progressive disease, patients ([2]; group 1, 15 patients): 71%
- Stable disease (SD), patients ([2]; group 1, five patients): 24%
- Complete response or partial response ([2]; group 1 and group 2): Neither complete response nor partial response was observed
- Stable disease (SD), number of patients ([2]; group 2, 600 mg): three
- Best overall response SD, patients ([2]; group 2, 10 patients): 42%
- Progressive disease, patients ([2]; group 2, nine patients): 38%
- Effect on muscle cells [3]: induce muscle contraction and muscle fiber twitching
- Inhibition in GLI1 (normal skin, end of cycle 1 vs before treatment) ([4]; group 1, 400 mg, four patients): 32–88%
- Inhibition in GLI1 (normal skin, end of cycle 1 vs before treatment) ([4]; group 1, 600 mg, nine patients): 73–96%
- Inhibition in GLI1 (normal skin, end of cycle 1 vs before treatment) ([4]; group 2, 400 mg, six patients): 6.8–95%
- Inhibition in GLI1 (normal skin, end of cycle 1 vs before treatment) ([4]; group 2, 600 mg, two patients): 53–83%
- GLI1 expression in normal skin samples ([4]; paired samples from 22 patients, all except one patient): decreased GLI1 expression
- Rhabdomyolysis, patients ([5]; CLDE225X2101 study): three
- Half-life (t 1/2) ([5]; as reported in non-Asian patients): ~ 28 days
- AUClast ([5]; cycle 1 day 15, 400 mg, non-Asian patients (CLDE225X2101)): 8.806 µg·h/mL
- Maximum tolerated dose (MTD), once daily [5, 6]: 800 mg q.d.
- Maximum tolerated dose (MTD), twice daily [5, 6]: 250 mg b.i.d.
